Reference: ChEMBL document CHEMBL4196201, “Discovery of N-(4-{[5-Fluoro-7-(2-methoxyethoxy)quinazolin-4-yl]amino}phenyl)-2-[4-(propan-2-yl)-1 H-1,2,3-triazol-1-yl]acetamide (AZD3229), a Potent Pan-KIT Mutant Inhibitor for the Treatment of Gastrointestinal Stromal Tumors” (J Med Chem, 2018)

How the values were obtained:
[1] = biological target: Mast/stem cell growth factor receptor Kit (Homo sapiens) (UniProt P10721)
[2] = system: Mast/stem cell growth factor receptor Kit (Homo sapiens), P10721 [V560D,D816H]
Mast/stem cell growth factor receptor Kit (Homo sapiens), P10721 [V560D,D816H], sequence (P10721 whole entry V560D/D816H, the tested form may be a part): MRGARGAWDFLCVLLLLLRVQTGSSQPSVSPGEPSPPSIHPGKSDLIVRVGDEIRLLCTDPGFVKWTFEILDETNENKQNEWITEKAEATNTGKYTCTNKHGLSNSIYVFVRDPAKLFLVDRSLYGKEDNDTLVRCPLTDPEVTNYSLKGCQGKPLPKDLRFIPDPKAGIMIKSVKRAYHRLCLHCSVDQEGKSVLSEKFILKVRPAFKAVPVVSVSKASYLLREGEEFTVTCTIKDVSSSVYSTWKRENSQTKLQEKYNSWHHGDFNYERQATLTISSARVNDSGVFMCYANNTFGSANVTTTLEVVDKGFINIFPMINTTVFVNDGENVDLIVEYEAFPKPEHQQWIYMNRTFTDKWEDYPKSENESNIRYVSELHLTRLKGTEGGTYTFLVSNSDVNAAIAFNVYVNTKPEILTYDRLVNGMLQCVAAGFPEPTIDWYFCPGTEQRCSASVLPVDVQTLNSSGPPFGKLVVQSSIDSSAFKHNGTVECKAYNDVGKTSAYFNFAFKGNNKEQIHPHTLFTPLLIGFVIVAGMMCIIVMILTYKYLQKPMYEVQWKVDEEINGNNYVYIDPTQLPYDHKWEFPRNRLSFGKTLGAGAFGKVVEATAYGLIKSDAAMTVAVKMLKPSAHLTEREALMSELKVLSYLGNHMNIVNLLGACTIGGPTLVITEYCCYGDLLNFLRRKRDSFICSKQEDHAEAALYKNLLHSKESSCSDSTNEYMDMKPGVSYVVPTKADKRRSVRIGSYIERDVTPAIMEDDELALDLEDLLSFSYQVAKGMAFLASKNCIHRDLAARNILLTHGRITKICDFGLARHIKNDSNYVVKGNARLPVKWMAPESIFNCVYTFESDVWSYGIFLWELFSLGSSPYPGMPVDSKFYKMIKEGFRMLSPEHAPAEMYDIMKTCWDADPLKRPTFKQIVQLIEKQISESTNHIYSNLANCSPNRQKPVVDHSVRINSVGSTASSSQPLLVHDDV

BaF3 [3] = test: Antitumor activity against mouse BA/F3 cells expressing Kit exon 11 deletion (557 to 558 residues) and V654 mutant (unknown origin) allografted in CB17 SCID mouse assessed as tumor regression at 300 mg/kg, po qd measured on last day of dosing; assay type: functional
In short: (§1)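 Ba/F3 cells bearing the KIT exon 11 del/D816H or exon 11 del/V654A mutation were grown as allografts in mice. Compounds were given p.o. once (QD) or twice daily (BD), and vehicle was given BD p.o. Tumor growth inhibition and regression (%) were taken on the last day of dosing. p-values were calculated relative to vehicle.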

[4] = biological target: Mast/stem cell growth factor receptor Kit (Homo sapiens) (UniProt P10721); remark: listed apart in the source
[5] = system: Mast/stem cell growth factor receptor Kit (Homo sapiens), P10721 [UNDEFINED MUTATION]
Mast/stem cell growth factor receptor Kit (Homo sapiens), P10721 [UNDEFINED MUTATION], sequence (P10721 whole entry, looked up, stated change not applied, the tested form may be a part): as the sequence (P10721 whole entry V560D/D816H, the tested form may be a part) above, with D560V, H816D counted along it

BaF3 [6] = test: Antitumor activity against mouse BA/F3 cells expressing Kit exon 11 deletion (557 to 558 residues) and D816H mutant (unknown origin) allografted in CB17 SCID mouse assessed as tumor regression at 300 mg/kg, po qd measured on last day of dosing; assay type: functional
In short: as §1

[7] = Cytotoxicity in mouse parental BA/F3 cells incubated for 72 hrs by MTS assay; assay type: cell-based, BaF3
BaF3 [8] = test: Antitumor activity against mouse BA/F3 cells expressing Kit exon 11 deletion (557 to 558 residues) and V654 mutant (unknown origin) allografted in CB17 SCID mouse assessed as inhibition of tumor growth at 300 mg/kg, po qd measured on last day of dosing; assay type: functional; details: read-out: TGI
In short: as §1

[9] = biological target: Platelet-derived growth factor receptor beta (Homo sapiens) (UniProt P09619); test: Inhibition of TEL-fused PDGFRbeta (unknown origin) transfected in mouse BA/F3 cells assessed as inhibition of cell growth incubated for 72 hrs by MTS assay; assay type: cell-based
Platelet-derived growth factor receptor beta (Homo sapiens), sequence (P09619 whole entry, the tested form may be a part): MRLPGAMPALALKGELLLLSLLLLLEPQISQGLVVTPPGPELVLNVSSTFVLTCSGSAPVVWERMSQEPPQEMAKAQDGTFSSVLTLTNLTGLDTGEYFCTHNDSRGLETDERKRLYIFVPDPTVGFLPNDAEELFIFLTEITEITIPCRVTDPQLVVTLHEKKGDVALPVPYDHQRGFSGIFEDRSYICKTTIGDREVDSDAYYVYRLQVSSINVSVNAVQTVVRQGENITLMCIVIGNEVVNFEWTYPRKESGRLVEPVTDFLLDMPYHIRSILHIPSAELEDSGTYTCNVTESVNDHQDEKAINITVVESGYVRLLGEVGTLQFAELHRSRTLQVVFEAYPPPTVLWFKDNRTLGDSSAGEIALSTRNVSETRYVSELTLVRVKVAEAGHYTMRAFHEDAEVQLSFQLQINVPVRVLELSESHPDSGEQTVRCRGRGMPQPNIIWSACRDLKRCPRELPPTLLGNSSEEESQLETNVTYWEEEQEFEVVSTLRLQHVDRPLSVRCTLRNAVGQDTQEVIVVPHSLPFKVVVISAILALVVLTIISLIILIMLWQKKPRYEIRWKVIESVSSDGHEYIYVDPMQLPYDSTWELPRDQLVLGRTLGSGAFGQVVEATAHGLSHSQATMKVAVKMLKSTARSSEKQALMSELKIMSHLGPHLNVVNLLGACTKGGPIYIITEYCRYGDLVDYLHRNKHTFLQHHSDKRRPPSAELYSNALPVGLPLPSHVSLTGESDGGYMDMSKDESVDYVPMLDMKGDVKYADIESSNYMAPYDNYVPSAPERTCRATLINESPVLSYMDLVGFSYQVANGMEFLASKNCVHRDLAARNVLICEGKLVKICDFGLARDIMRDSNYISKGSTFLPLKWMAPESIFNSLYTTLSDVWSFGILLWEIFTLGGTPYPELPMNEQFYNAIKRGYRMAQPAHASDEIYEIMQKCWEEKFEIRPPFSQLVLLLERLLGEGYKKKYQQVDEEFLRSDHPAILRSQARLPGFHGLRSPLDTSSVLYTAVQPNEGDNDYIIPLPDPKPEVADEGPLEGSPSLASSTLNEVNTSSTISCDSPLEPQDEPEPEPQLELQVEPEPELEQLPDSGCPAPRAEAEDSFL

[10] = system: Mast/stem cell growth factor receptor Kit (Homo sapiens), P10721 [UNDEFINED MUTATION]; remark: listed apart in the source
[11] = biological target: Mast/stem cell growth factor receptor Kit (Homo sapiens) (UniProt P10721); remark: listed apart in the source
[12] = system: Mast/stem cell growth factor receptor Kit (Homo sapiens), P10721 [V560D]
Mast/stem cell growth factor receptor Kit (Homo sapiens), P10721 [V560D], sequence (P10721 whole entry V560D): as the sequence (P10721 whole entry V560D/D816H, the tested form may be a part) above, with H816D counted along it

[13] = biological target: Mast/stem cell growth factor receptor Kit (Homo sapiens) (UniProt P10721); remark: listed apart in the source
BaF3 [14] = test: Antitumor activity against mouse BA/F3 cells expressing Kit exon 11 deletion (557 to 558 residues) and D816H mutant (unknown origin) allografted in CB17 SCID mouse assessed as inhibition of tumor growth at 300 mg/kg, po qd measured on last day of dosing; assay type: functional; details: read-out: TGI
In short: as §1

[15] = system: Platelet-derived growth factor receptor alpha (Homo sapiens), P16234 [V561D,D842V]
Platelet-derived growth factor receptor alpha (Homo sapiens), P16234 [V561D,D842V], sequence (P16234 whole entry V561D/D842V): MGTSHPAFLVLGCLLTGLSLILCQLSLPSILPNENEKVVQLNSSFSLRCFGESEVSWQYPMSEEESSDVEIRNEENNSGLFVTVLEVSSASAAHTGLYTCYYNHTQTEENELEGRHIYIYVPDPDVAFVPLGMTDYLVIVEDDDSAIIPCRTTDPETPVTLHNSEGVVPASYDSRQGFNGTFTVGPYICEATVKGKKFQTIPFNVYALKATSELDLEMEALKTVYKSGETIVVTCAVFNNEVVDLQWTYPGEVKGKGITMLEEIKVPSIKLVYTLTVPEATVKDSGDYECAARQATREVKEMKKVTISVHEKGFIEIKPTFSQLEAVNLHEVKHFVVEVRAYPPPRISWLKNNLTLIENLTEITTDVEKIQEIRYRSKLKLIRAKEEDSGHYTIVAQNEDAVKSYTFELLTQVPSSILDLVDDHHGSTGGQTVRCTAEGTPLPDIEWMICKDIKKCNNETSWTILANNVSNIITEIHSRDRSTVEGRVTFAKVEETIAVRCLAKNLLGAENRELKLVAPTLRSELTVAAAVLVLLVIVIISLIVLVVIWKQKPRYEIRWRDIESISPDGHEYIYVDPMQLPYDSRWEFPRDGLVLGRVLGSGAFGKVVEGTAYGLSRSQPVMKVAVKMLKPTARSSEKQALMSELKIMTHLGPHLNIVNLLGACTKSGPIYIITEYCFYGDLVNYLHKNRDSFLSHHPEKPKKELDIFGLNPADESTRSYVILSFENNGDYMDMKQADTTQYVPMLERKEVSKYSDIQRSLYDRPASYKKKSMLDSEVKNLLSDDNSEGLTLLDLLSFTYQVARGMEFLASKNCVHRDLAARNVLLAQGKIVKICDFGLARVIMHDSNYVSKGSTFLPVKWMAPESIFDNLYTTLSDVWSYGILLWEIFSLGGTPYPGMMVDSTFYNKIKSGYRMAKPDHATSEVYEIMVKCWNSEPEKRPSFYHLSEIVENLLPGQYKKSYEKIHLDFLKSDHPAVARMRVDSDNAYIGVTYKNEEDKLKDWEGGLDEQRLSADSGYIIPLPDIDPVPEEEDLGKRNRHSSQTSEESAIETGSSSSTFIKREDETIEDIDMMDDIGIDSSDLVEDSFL

[16] = system: Mast/stem cell growth factor receptor Kit (Homo sapiens), P10721 [UNDEFINED MUTATION]; remark: listed apart in the source
[17] = system: Mast/stem cell growth factor receptor Kit (Homo sapiens), P10721 [UNDEFINED MUTATION]; remark: listed apart in the source
[18] = system: Mast/stem cell growth factor receptor Kit (Homo sapiens), P10721 [UNDEFINED MUTATION]; remark: listed apart in the source
BaF3 [19] = test: Antitumor activity against mouse BA/F3 cells expressing Kit exon 11 deletion (557 to 558 residues) and V654 mutant (unknown origin) allografted in CB17 SCID mouse assessed as tumor regression at 80 mg/kg, po qd measured on last day of dosing; assay type: functional
In short: as §1

BaF3 [20] = test: Antitumor activity against mouse BA/F3 cells expressing Kit exon 11 deletion (557 to 558 residues) and V654 mutant (unknown origin) allografted in CB17 SCID mouse assessed as inhibition of tumor growth at 80 mg/kg, po qd measured on last day of dosing; assay type: functional; details: read-out: TGI
In short: as §1

[21] = biological target: Platelet-derived growth factor receptor alpha (Homo sapiens) (UniProt P16234)
Platelet-derived growth factor receptor alpha (Homo sapiens), sequence (P16234 whole entry): as the sequence (P16234 whole entry V561D/D842V) above, with D561V, V842D counted along it

Mast/stem cell growth factor receptor Kit (Homo sapiens), sequence (P10721 whole entry, the tested form may be a part): as the sequence (P10721 whole entry V560D/D816H, the tested form may be a part) above, with D560V, H816D counted along it

| Structure (SMILES) | GI50 [2] | GI50 [4] | GI50 [5] | GI50 at 72 h [7] | GI50 [9] | GI50 [10] | GI50 [11] | GI50 [15] | GI50 [17] | further results |
| --- | --- | --- | --- | --- | --- | --- | --- | --- | --- | --- |
| Cc1ccc(NC(=O)c2ccc(CN3CCN(C)CC3)cc2)cc1Nc1nccc(-c2cccnc2)n1 [IMATINIB] | 1190 nM | 3950 nM | 535 to 537 nM | > 10 µM | 102 nM | 669 nM | 17 nM | 567 nM | 216 nM | GI50 [1]: 2750 nM; Activity (BaF3 [3]): 0%; Activity (BaF3 [6]): 0%; inhibition in vivo at 300 mg/kg (BaF3 [8]): 34%; GI50 [12]: 70 nM; GI50 [13]: 192 nM; inhibition in vivo at 300 mg/kg (BaF3 [14]): 43%; GI50 [16]: 312 nM |
| CCN(CC)CCNC(=O)c1c(C)[nH]c(/C=C2\C(=O)Nc3ccc(F)cc32)c1C [SUNITINIB] | 696 nM | 12 nM | 398 to 400 nM | 4.79 µM | 114 nM | 782 nM | 4 nM | 631 nM | 214 nM | GI50 [18]: 271 nM; Activity (BaF3 [19]): 87%; inhibition in vivo at 80 mg/kg (BaF3 [20]): > 100%; GI50 [21]: 30 nM |
